The species named for assay [1] is Cavia porcellus. Nature of the assay: Inhibition of CCK-8-stimulated amylase release. In kind it is functional.
For assay [2], the target named is T1, Cholecystokinin receptor type A (Cavia porcellus, UniProt Q63931).
T1 sequence (Q63931 whole entry): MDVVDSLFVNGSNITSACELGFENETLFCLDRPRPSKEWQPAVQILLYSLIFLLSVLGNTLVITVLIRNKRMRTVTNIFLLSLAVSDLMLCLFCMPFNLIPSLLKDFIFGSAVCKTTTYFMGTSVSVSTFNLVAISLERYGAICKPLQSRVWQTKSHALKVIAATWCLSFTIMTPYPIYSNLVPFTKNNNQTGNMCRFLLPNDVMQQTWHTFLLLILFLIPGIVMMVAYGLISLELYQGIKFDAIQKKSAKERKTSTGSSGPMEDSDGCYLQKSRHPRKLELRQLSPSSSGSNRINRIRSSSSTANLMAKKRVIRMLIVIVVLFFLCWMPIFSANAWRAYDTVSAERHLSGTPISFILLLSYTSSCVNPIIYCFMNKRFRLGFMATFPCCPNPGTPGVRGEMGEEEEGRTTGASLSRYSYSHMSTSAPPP
Kind of assay: Inhibition of [125I]Bolton-Hunter CCK-8 binding to cholecystokinin type A receptor in guinea pig pancreatic membranes. In kind it is cell membranes.

Assay [3] is filed under the species Cavia porcellus. Kind of assay: The compound was tested for the inhibition of CCK-8-stimulated amylase release. In kind it is functional. The method in brief: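 Amylase release was stimulated with CCK-8 at 3 × 10⁻¹⁰ M as the reference concentration, following a published procedure. Inhibition by test compounds gave IC50 values.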

Where only a bound is given, the exact number is not on record here.

A word on the IC50: it is the concentration needed to halve the response being measured. `CCCCCN(CCCCC)C(=O)[C@@H](Cc1c[nH]c2ccccc12)NC(=O)c1ccc[nH]1`: the IC50 in the assay filed under Cavia porcellus [1] is greater than 100000 nM.
Take `CCCCCN(CCCCC)C(=O)[C@@H](Cc1c[nH]c2ccccc12)NC(=O)c1ccc2ncccc2c1`: the 50% inhibitory concentration (IC50) was less than 10000 nM in the assay filed under Cavia porcellus [1] and 239 nM in assay [2].
For `CCCCCN(CCCCC)C(=O)[C@H](Cc1c[nH]c2ccccc12)NC(=O)Nc1cccc(C)c1` the same measures were less than 100000 nM and 1500 nM.
Turning to `CCCCCN(CCCCC)C(=O)[C@H](Cc1c[nH]c2ccccc12)NC(=O)c1ccc(Cl)c(Cl)c1`, the figures for the IC50 (in the assay filed under Cavia porcellus [1]; in assay [2]) were greater than 30000 nM and 670 nM, respectively.
In the case of `CCCCCN(CCCCC)C(=O)[C@H](Cc1c[nH]c2ccc(F)cc12)NC(=O)c1cnc2ccccc2c1`, the IC50 was greater than 100000 nM in the assay listed under Cavia porcellus [1] and 48 nM in assay [2].
`CCCCCN(CCCCC)C(=O)[C@H](Cc1c[nH]c2ccccc12)NC(=O)Nc1ccc(C)cc1`: in assay [2], the IC50 is greater than 10000 nM.
`CCCCCN(CCCCC)C(=O)[C@@H](Cc1c[nH]c2ccccc12)NC(=O)c1cc(O)c2cccc(O)c2n1` had an IC50 in the assay listed under Cavia porcellus [1] of 46 nM.
`O=C(N[C@@H](Cc1c[nH]c2ccccc12)C(=O)O)c1ccc(Cl)cc1` [BENZOTRIPT] displayed an IC50 in assay [2] greater than 100000 nM.
For the molecule `CCCCCN(CCCCC)C(=O)[C@@H](Cc1c[nH]c2ccccc12)NC(=O)c1cc2ccccc2[nH]1`, in the assay filed under Cavia porcellus [1], the IC50 came out at 670 nM.
For the molecule `CCCCCN(CCCCC)C(=O)[C@H](Cc1c[nH]c2ccccc12)NC(=O)c1cc2ccccc2[nH]1`, the IC50 in the assay listed under Cavia porcellus [1] is less than 30000 nM; in assay [2], 520 nM.
Regarding `CCCCCN(CCCCC)C(=O)[C@H](Cc1c[nH]c2ccccc12)NC(=O)c1ccc(Cl)cc1`, the half-maximal inhibitory concentration (IC50) is less than 30000 nM in the assay filed under Cavia porcellus [1] and 475 nM in assay [2].
`CCCCCN(CCCCC)C(=O)[C@@H](Cc1c[nH]c2ccccc12)NC(=O)/C=C/c1cccnc1`: the concentration for half-maximal inhibition (IC50) was less than 100000 nM in the assay listed under Cavia porcellus [1] and greater than 1000 nM in assay [2].
In turn, `CN(Cc1ccccc1)C(=O)[C@@H](Cc1c[nH]c2ccccc12)NC(=O)c1cnc2ccccc2c1` yielded a 50% inhibitory concentration (IC50) in assay [2] of 600 nM.
`CCCCCN(CCCCC)C(=O)C(Cc1c[nH]c2ccc(OCc3ccccc3)cc12)NC(=O)c1cnc2ccccc2c1` (configuration not stated) displayed an IC50 in the assay listed under Cavia porcellus [1] of less than 100000 nM.
Still for that read-out and setting: in the case of `CCCCCN(CCCCC)C(=O)[C@H](Cc1c[nH]c2ccccc12)NC(=O)c1cnc2ccccc2c1` it was less than 100000 nM.
As to `CCCCCN(CCCCC)C(=O)[C@@H](Cc1c[nH]c2ccccc12)NC(=O)c1cc(O)c2ccccc2n1`, the IC50 in the assay filed under Cavia porcellus [1] worked out at 110 nM; in assay [2] it was 51 nM.
On the same counts, the results for `CCCCCN(CCCCC)C(=O)[C@@H](CC1C(=O)Nc2ccccc21)NC(=O)c1cnc2ccccc2c1` (some centres not stated) are 62 nM and 46 nM.
For the molecule `C[C@H](NC(=O)[C@@H](Cc1c[nH]c2ccccc12)NC(=O)c1cnc2ccccc2c1)c1ccccc1`, in assay [2], the concentration for half-maximal inhibition (IC50) was determined as 180 nM.
As to `CCCCCN(CCCCC)C(=O)[C@@H](Cc1c[nH]c2ccccc12)NC(=O)c1ccc(Cl)c(Cl)c1`, the IC50 amounted to 2500 nM in the assay filed under Cavia porcellus [1] and 190 nM in assay [2].
On the same counts, the results for `CCCCCN(CCCCC)C(=O)[C@@H](Cc1c[nH]c2ccccc12)NC(=O)c1ccc(Cl)cc1` are less than 10000 nM and 370 nM.
`CCCCCN(CCCCC)C(=O)[C@@H](Cc1c[nH]c2ccccc12)NC(=O)c1cccnc1`: the IC50 in the assay filed under Cavia porcellus [1] was greater than 100000 nM; in assay [2], 14600 nM.
On the same counts, the results for `CCCCCN(CCCCC)C(=O)[C@@H](Cc1c[nH]c2ccc(O)cc12)NC(=O)c1cnc2ccccc2c1` are 27 nM and 11 nM.
For `CCCCCN(CCCCC)C(=O)[C@@H](CCC(=O)O)NC(=O)c1cc(O)c2cccc(O)c2n1` the same measures were 106 nM and 7 nM.
Turning to `CCOC(=O)CN(Cc1ccccc1)C(=O)[C@@H](Cc1c[nH]c2ccccc12)NC(=O)c1cnc2ccccc2c1`, the concentration for half-maximal inhibition (IC50) in assay [2] was determined as 400 nM.
On the same count and under the same terms, in the case of `CCCCCN(CCCCC)C(=O)[C@H](Cc1c[nH]c2ccccc12)NC(=O)Nc1ccc(Cl)cc1` it was greater than 10000 nM.
On to `CCCCCN(CCCCC)C(=O)[C@@H](Cc1c[nH]c2ccccc12)NC(=O)c1ccc2cccc(O)c2n1`, for which the 50% inhibitory concentration (IC50) is less than 100000 nM in the assay listed under Cavia porcellus [1] and 390 nM in assay [2].
Regarding `CCCCCN(CCCCC)C(=O)[C@@H](Cc1c[nH]c2ccccc12)NC(=O)c1cccc2ccccc12`, the results for the IC50 (in the assay listed under Cavia porcellus [1]; in assay [2]) were less than 30000 nM and 500 nM, respectively.
In turn, `CCCCCN(CCCCC)C(=O)[C@@H](Cc1c[nH]c2ccccc12)NC(=O)c1cnc2ccccc2c1` had a half-inhibitory concentration (IC50) in the assay listed under Cavia porcellus [1] of 43 nM.
Regarding `CCCCCN(CCCCC)C(=O)[C@@H](Cc1c[nH]c2ccccc12)NC(=O)c1ccc2ccccc2n1`, the concentration for half-maximal inhibition (IC50) in the assay filed under Cavia porcellus [1] was 1300 nM; in assay [2], 120 nM.
Take `CCCCCN(CCCCC)C(=O)[C@@H](Cc1c[nH]c2ccccc12)NC(=O)c1c[nH]c2ccccc12`: the IC50 is less than 10000 nM in the assay filed under Cavia porcellus [1] and 430 nM in assay [2].
Regarding `CCCCCN(CCCCC)C(=O)[C@@H](Cc1c(Sc2ccccc2[N+](=O)[O-])[nH]c2ccccc12)NC(=O)c1cnc2ccccc2c1`, the IC50 in the assay filed under Cavia porcellus [1] was less than 100000 nM.
As for `CCCCCN(CCCCC)C(=O)[C@@H](Cc1c[nH]c2ccccc12)NC(=O)c1cc2ccccc2cn1`, the half-inhibitory concentration (IC50) in the assay filed under Cavia porcellus [1] is less than 100000 nM; in assay [2] it was 880 nM.
On to `CCCCCN(CCCCC)C(=O)[C@@H](Cc1c[nH]c2ccccc12)NC(=O)Nc1cccc(C)c1`, for which the IC50 in the assay listed under Cavia porcellus [1] was greater than 30000 nM; in assay [2], 1100 nM.
With `C[C@@H](NC(=O)[C@@H](Cc1c[nH]c2ccccc12)NC(=O)c1cnc2ccccc2c1)c1ccccc1`, the IC50 was 810 nM in assay [2] and greater than 10000 nM in the assay listed under Cavia porcellus [3].
In the case of `CCCCCN(CCCCC)C(=O)[C@@H](Cc1c[nH]c2ccccc12)NC(=O)c1nccc2ccccc12`, the IC50 in the assay filed under Cavia porcellus [1] is greater than 100000 nM.
With `CCCCCN(CCCCC)C(=O)[C@@H](Cc1c[nH]c2ccccc12)NC(=O)Nc1ccc(Cl)cc1`, the IC50 in assay [2] amounted to 4200 nM.
With `CCCCCN(CCCCC)C(=O)[C@@H](Cc1c[nH]c2ccccc12)NC(=O)c1cc2cc(F)ccc2[nH]1`, the half-maximal inhibitory concentration (IC50) is less than 100000 nM in the assay listed under Cavia porcellus [1] and 155 nM in assay [2].
In the case of `CCCCCN(CCCCC)C(=O)[C@@H](Cc1c[nH]c2ccccc12)NC(=O)c1ccc2cc(O)ccc2c1`, inhibition in the assay filed under Cavia porcellus [1] was half-maximal at 100000 nM (IC50).
Turning to `CCCCCN(CCCCC)C(=O)[C@@H](Cc1c[nH]c2ccccc12)NC(=O)c1ccc2ccccc2c1`, the concentration for half-maximal inhibition (IC50) in the assay filed under Cavia porcellus [1] turned out to be 360 nM; in assay [2], 29 nM.

These data come from ChEMBL document CHEMBL1125805, “Cholecystokinin antagonists: (R)-tryptophan-based hybrid antagonists of high affinity and selectivity for CCK-A receptors” (J Med Chem, 1991).
